# Sampled rows, rich in hits. Any-hit rate of the full collection: about 5.1%.
# STAT1 blocker: reduces IFN-gamma driven STAT1 reporter signal. AID 920. NIH 3T3 STAT1-luciferase reporter, luminescence. 200,000 compounds, 0.35% hits. inhibition, % at 5.5 µM;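 active = inhibition above a set limit, the mean inhibition across all tested compounds plus 3 SD, cut at about 34% in these data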;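 also: 0% = IFN-gamma with DMSO and 100% = IFN-gamma with 300 µM nifuroxazide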
# NF-kB expr up: raises NF-kB expression in human neuronal cells. 190,000 compounds, 1.6% hits. fold change at 12.5 µM. NF-kB reporter expression; stronger effect = higher value; in the data active = fold change above about 3.3
# APP 5'UTR act: APP 5'UTR luciferase reporter activation; SH-SY5Y APP 5'UTR luciferase reporter, luminescence; zero percent = DMSO vehicle wells; activation, % at 2 µM; 190,000 compounds, 1% hits;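 active = activation above a set limit, based on mean plus 3 SD of controls, cut at about 140% in these data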
# STAT3 act: activators of IL-6 induced STAT3 signaling. U3A cells, IL-6 STAT3-luciferase reporter, luminescence; 100% = signal with IL-6 EC80 alone. activation (% of control), % at 5.6 µM. 190,000 compounds, 0.91% hits. AID 871;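 active = activation above the screen-wide mean of compound activation plus 3 SD, cut at about 130% in these data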;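 also: 0% = background luminescence of wells with medium and substrate only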
#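 System – human U3A cells carrying STAT3-luciferase construct · Probe or stimulus – Interleukin-6, 33 ng/mL · Schedule – compound 1 h, then IL-6 6 h at 37 °C · Signal – luminescence from STAT3-driven luciferase reporter · Evaluation – percent of IL-6-only median luminescence · Benchmarks – IL-6-only high control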
# STAT1 activator: STAT1 signaling activation; NIH 3T3 STAT1-luciferase reporter, IFN-gamma, luminescence; 100% = IFN-gamma alone, no compound; activation (% of control), % at 5.5 µM; 200,000 compounds, 2.6% hits;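 active = activation above the screen-wide mean activation plus 3 SD, cut at about 130% in these data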;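 also: raw ratio to IFN-gamma control signal so 100% means no change and 0% no light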
# STAT3 inh: inhibitors of IL-6 induced STAT3 signaling; inhibition, % at 5.5 µM; AID 862; 190,000 compounds, 0.89% hits; U3A cells, IL-6 STAT3-luciferase reporter, luminescence; host cell line lacks STAT1;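 active = inhibition above the mean inhibition across all screened compounds plus 3 SD, cut at about 44% in these data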;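 also: 0% = DMSO only wells and 100% = 100 µM nifuroxazide control wells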
# The depositor's hits bear a star; · = no result given; ! = not confirmed by another sample.
SMILES,STAT1 blocker,NF-kB expr up,APP 5'UTR act,STAT3 act,STAT1 activator,STAT3 inh
CCOc1ccccc1Nc1nc2ccccc2n1C(C)C,2,1,1,96,97,11
CC1=NN(C(=O)Cc2ccc([N+](=O)[O-])cc2)C(O)(c2ccccc2)C1 (stereo unspecified),-4,1.1,-5,102,105,-1
CC(=O)NC1C(OCc2ccccc2)OC2COC(c3ccccc3)OC2C1OCC(=O)O (stereo unspecified),-3,1.3,7,97,101,6
CCOc1ccc(C(=O)NCCc2ccc3c(c2)OCCO3)cc1,4,1.1,-3,100,96,7
Cn1c(=NC(=O)c2cccc([N+](=O)[O-])c2)sc2ccccc21,-76,4.2*,104,136*,170*,-41
CC(=O)Nc1cccc(-c2csc(Nc3ccccn3)n2)c1,-49,5.4*,184*,87,143*,18
O=C(Nc1cccc(-c2cn3c(n2)SCC3)c1)c1ccc2ccccc2n1,-39,1.1,87,111,135*,-12
O=C(O)C(O)Cc1c[nH]c2ccccc12 (stereo unspecified),8,1,3,104,93,8
O=C(O/N=C(\c1ccccc1)c1ccncc1)c1ccccc1Cl,-2,1.2,2,93,100,18
C/C(NC(=O)c1ccccc1)=C1/C(=O)CC2C1C2(C)C (stereo unspecified),-33,2.1,68,102,130*,2
Cc1cc(C)c(C)c(OCC(=O)O/N=C(\N)c2ccccn2)c1,-2,1.4,·,88,102,15
CC(=O)/C=C(/C)NC(Cc1c[nH]c2ccccc12)C(=O)O (stereo unspecified),10,1.2,1,133*!,91,-31
COc1ccc(CN2CCN(C(=O)c3ccc4nc(N5CCOCC5)sc4c3)CC2)c(OC)c1OC,8,1.3,-1,99,91,3
C=CCN1CCN(C(CCC)c2nnnn2Cc2ccco2)CC1 (stereo unspecified),-6,1.2,-5,101,104,5
CC(CCc1ccccc1)NC(=O)N1CCOCC1 (stereo unspecified),6,1,3,103,95,-7
CN(C)c1ccc(C(=O)/C=C/c2ccccc2)cc1,-41,4.9*,140*,93,138*,13
Fc1ccc(CSc2nc3ccccc3[nH]2)cc1,-32,4.8*,79,89,129*,13
O=C(Nc1ccc2nn(-c3ccccc3)nc2c1)c1cccnc1,-27,1.3,51,90,124,15
COc1ccc(N=c2oc3ccccc3cc2C(=O)Nc2ccccn2)cc1OC,-40,1.7,19,104,137*,1
CCN1CCc2nc(NC(=O)c3ccccc3)sc2C1,-51,0.4,116,101,147*,5
CCN1CCN(S(=O)(=O)CC2(C)C3CCC2(C)C(=O)C3Br)CC1 (stereo unspecified),-5,1,9,96,103,12
O=C(Nc1ccc(F)c(F)c1)c1ccc2c(c1)OCO2,-42,2.5,81,82,138*,24
Cc1ccc(-n2nnc3ccccc3c2=O)cc1C,-35,2.1,86,102,134*,4
CC(=O)Nc1ccc(N=NN2CCOCC2)cc1,-19,1.9,12,110,117,-11
CCOC(=O)N1CCN(Cc2ccc(O)c3ncccc23)CC1,1,4.8*,-11,94,98,11
SMILES,STAT1 blocker,NF-kB expr up,APP 5'UTR act,STAT3 act,STAT1 activator,STAT3 inh
Cn1cc(Cl)c(C(=O)Nc2nc3ccccc3s2)n1,-52,4.4*,146*,76,148*,31
NC(=O)C1(N2CCCCC2)CCN(c2nc(-c3ccc(Br)cc3)cs2)CC1,5,1.2,-5,87,96,19
O=C1OC(Nc2cc(Br)cc3cccnc23)c2ccccc21 (stereo unspecified),5,0.86,12,133*,95,-39
c1ccc(-c2n[nH]c(-c3ccccn3)n2)nc1,-48,2,46,103,144*,0
O=C(COc1ccc(CO)cc1Cl)Nc1ccc(F)cc1,-39,7.7*,·,78,136*,32
COc1ccccc1/C=C/C(=O)Nc1ccc(N2CCOCC2)cc1,0,0.97,3,89,99,18
COc1ccc(-n2c(C)cc(C(=O)CCl)c2C)cc1,16,3.9*,-44,105,84,-4
O=C(c1cccs1)N1CCN(S(=O)(=O)N2CCOCC2)CC1,-2,0.9,13,101,102,0
Nc1nnc(SCc2coc(-c3ccc(Cl)cc3)n2)s1,-47,1.9,46,96,143*,6
CC(C)CN1CCN(Cc2cnc(N3CCOCC3)s2)CC1CCO (stereo unspecified),1,1.1,5,101,97,3
NS(=O)(=O)c1cc(C(=O)OCC(=O)c2ccc3c(c2)OCCO3)ccc1Cl,-23,9.8*,18,97,120,10
Cn1cccc1C(=O)C(=O)Nc1cc(Cl)cc(Cl)c1,-25,2.1,22,107,122,-8
COc1ccc(-n2nc([N+](=O)[O-])c(=NCCc3ccc(C)cc3)n2O)cc1,-6,1.3,7,104,104,-2
Cc1ccccc1-c1noc(-c2ccc(Cl)cc2)n1,-13,3.4*,48,125,112,-28
CC(C)c1ccc(-n2nc3ccc(N)cc3n2)cc1,17,4.9*,117,83,84,22
CC(C)c1ccc(-c2nnc(N)s2)cc1,-37,3.8*,62,96,133*,8
OC(c1ccccc1)c1nccc2ccccc12 (stereo unspecified),2,0.95,-3,110,97,-10
Cc1ccc(C)c(NC(=O)C(Sc2nnc(-c3cccs3)o2)c2ccccc2)c1 (stereo unspecified),-1,1.1,8,92,101,9
Cc1cccnc1Nc1nc(-c2ccc(O)c(O)c2)cs1,-32,3.6*,39,88,130*,14
O=C(Nc1ccc(N2CCCC2)c(Cl)c1)c1ccco1,-47,8.3*,286*,75,143*,35
CC(C)(C)c1ccc(OCCCC(=O)N2CCOCC2)cc1,-36,1.5,15,118,132*,-16
CC(=O)N1CCN(CC(=O)Nc2ccc3c(c2)CCC3)CC1,8,1,-9,90,93,11
CCC(=O)Nc1ccc(N2CCN(S(C)(=O)=O)CC2)cc1,0,1,-2,93,100,9
CN(C)c1nc(OCCOC(=O)COc2ccc(Cl)cc2Cl)nc(N(C)C)n1,-9,0.99,-6,107,110,-4

# Screening results (PubChem)
